The text below walks through data of ChEMBL document CHEMBL1154833, “Curcuminoid analogs with potent activity against Trypanosoma and Leishmania species” (Eur J Med Chem, 2010).

For one test, the system named is Trypanosoma evansi. Briefly: Antitrypanosomal activity against Trypanosoma evansi ITMAV170475 after 48 hrs by alamar blue assay. In kind it is functional, organism-based. Particulars: ITMAV170475, 48 h. The essentials:
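Culture-adapted T. evansi ITMAV170475 seeded at 1.5 ×10⁵ trypanosomes/ml in HMI9/20% FBS. Exposed to compound for 48 h, then incubated with Alamar Blue for 24 h, all at 37 °C under CO2. Assay validated against hemocytometer cell counts. EC50 from a variable-slope sigmoid fit.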

A further test relates to HEK293. Nature of the test: Cytotoxicity against HEK293 cells after 16 hrs by alamar blue assay. It is filed as cell-based, Homo sapiens. The note with it: Homo sapiens, HEK293, 16 h; read-out: EC50. The essentials:
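HEK293T cells grown in DMEM-based medium with 10% newborn bovine serum at 37 °C, 5% CO2. Doubling dilutions of compound added for 16 h, then resazurin added. Fluorescence read at emission 590 nm after a further 24 h.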

Test [1] has as its system Trypanosoma brucei brucei. Briefly: Antitrypanosomal activity against diminazene-resistant Trypanosoma brucei brucei deltaTbat1-KO after 48 hrs by alamar blue assay. In kind it is functional, organism-based. (In general: Resazurin is reduced to fluorescent resorufin, in cell work by metabolically active cells.)
Test [2] concerns Trypanosoma brucei brucei. Briefly: Antitrypanosomal activity against Trypanosoma brucei brucei 427 after 48 hrs by alamar blue assay. In kind it is functional, organism-based. The note with it: Trypanosoma brucei, 427, 48 h; read-out: EC50.
In another test the test system is Leishmania major. Nature of the test: Antileishmanial activity against Leishmania major Friedlin promastigotes after 48 hrs by alamar blue assay. In kind it is functional, organism-based. Particulars: Leishmania major, Friedlin, 48 h; read-out: EC50. A digest of the protocol:
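L. major Friedlin promastigotes grown in HOMEM with 10% FBS at 25 °C. Alamar Blue fluorescence assay in 96-well plates. 3–6 independent experiments unless noted.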

In another test the test system is Leishmania mexicana. Nature of the test: Antileishmanial activity against Leishmania mexicana MNYC/BZ/62/M379 amastigotes after 48 hrs by alamar blue assay. It is filed as functional, organism-based. The note with it: Leishmania mexicana, MNYC/BZ/62/M379, 48 h; read-out: EC50. The essentials: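 Axenic L. mexicana MNYC/BZ/62/M379 amastigotes kept at 33 °C under CO2 in Schneider's Drosophila medium with 20% FBS and 0.3% gentamycin. Alamar Blue fluorescence read-out.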

The test system of test [3] is Trypanosoma brucei brucei. Briefly: Antitrypanosomal activity against multidrug-resistant Trypanosoma brucei brucei B48 after 48 hrs by alamar blue assay. The note with it: B48, 48 h. In kind it is functional, organism-based.
Test [4] deals with Trypanosoma brucei brucei. Briefly: Selectivity ratio of EC50 for Trypanosoma brucei brucei B48 to EC50 for Trypanosoma brucei brucei 427. It is filed as functional. A digest of the protocol: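 T. b. brucei bloodstream forms (strain 427, its ΔTbAT1 clone, and the pentamidine-adapted B48 line derived from it) cultured in HMI9 with 10% FBS at 37 °C under CO2. EC50 for each line from the Alamar Blue fluorescence assay with sigmoid fitting, and the ratio taken between lines.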

What is called EC50 is the concentration giving half of the maximal effect.

Some results are limits rather than exact numbers.

With `COc1cc(/C=C/C(=O)CC(=O)/C=C/c2ccc(O)c(O)c2)ccc1O`, the EC50 in the test with Trypanosoma evansi was 1.1 µM; in the test with HEK293 it was 36 µM; in test [1], 1.1 µM; in test [2] it was 0.87 µM; with Leishmania major, 4.3 µM; in the test with Leishmania mexicana, 3.2 µM. The EC50 in test [3] amounted to 2.7 µM. For the same molecule, the “Ratio EC50” value in test [4] was determined as 3.1.
With `COc1cc(/C=C/C(=O)CC(=O)/C=C/c2ccc(OC(=O)c3ccccc3)c(OC)c2)ccc1O`, the EC50 came to 1.5 µM with Trypanosoma evansi; 94 µM in the test with HEK293; 3.8 µM in test [1]; 3.1 µM in test [2]; 9.3 µM with Leishmania major; 76 µM in the test with Leishmania mexicana. Moreover, the EC50 in test [3] was 2.1 µM.
As to `COc1cc(/C=C/C(=O)CC(=O)/C=C/c2ccc(OCCO)cc2)ccc1O`, the EC50 with HEK293 amounted to 46 µM; in test [1], 0.85 µM; in test [2] it was 0.7 µM; in the test with Leishmania major, 9.7 µM; in the test on Leishmania mexicana it was 32 µM; in test [3], 1.1 µM.
With `COc1cc(/C=C/C(=O)CC(=O)/C=C/c2cc(OC)c(O)c([N+](=O)[O-])c2)ccc1O`, the EC50 in the test on HEK293 came to 82 µM; in test [1], 18 µM; in test [2], 15 µM; in the test on Leishmania major it was 28 µM; with Leishmania mexicana it was 14 µM; in test [3] it was 25 µM.
With `COc1cc(/C=C/C(=O)CC(=O)/C=C/c2ccc(OC(C)=O)cc2)ccc1OC(C)=O`, the EC50 in the test on HEK293 is 49 µM; in test [1], 2 µM; in test [2], 1.5 µM; with Leishmania major, above 100 µM; with Leishmania mexicana, 43 µM; in test [3], 0.92 µM.
Turning to `CCCCCOc1ccc(CC/C=C/C(=O)CCc2ccc(OCCCCC)c(OC)c2)cc1OC`, the EC50 with HEK293 came to 43 µM; in test [1], 1.2 µM; in test [2], 1.1 µM; in the test on Leishmania major, 6.6 µM; in the test with Leishmania mexicana it was 53 µM; in test [3] it was 1.8 µM.
On to `COc1cc(CC/C=C/C(=O)CCc2ccc(OC(C)=O)c(OC)c2)ccc1OC(C)=O`, for which the EC50 with HEK293 amounted to 30 µM; in test [1], 0.042 µM; in test [2] it was 0.052 µM; with Leishmania major, 7.8 µM; in the test on Leishmania mexicana, 35 µM; in test [3], 0.021 µM.
For the molecule `COc1cc(CCCCC(=O)CCc2ccc(O)c(OC)c2)ccc1O`, the EC50 with HEK293 was 140 µM; in test [1], 28 µM; in test [2], 32 µM; in the test with Leishmania major it was 37 µM; in the test on Leishmania mexicana it was above 50 µM; in test [3], 27 µM.
For `COc1cc(CCC(=O)CC(=O)CCc2ccc(O)c(O)c2)ccc1O`, the EC50 amounted to 130 µM in the test on HEK293; 0.52 µM in test [1]; 0.5 µM in test [2]; 11 µM in the test with Leishmania major; 16 µM with Leishmania mexicana; 0.43 µM in test [3].
Consider `COc1cc(/C=C/C(=O)CC(=O)/C=C/c2ccc(O)cc2)ccc1OC(=O)c1ccccc1`, for which the EC50 in the test on HEK293 is 370 µM; in test [1] it was 1.6 µM; in test [2], 1.2 µM; in the test with Leishmania major it was 42 µM; with Leishmania mexicana, above 100 µM; in test [3], 4.7 µM.
As for `O=C(/C=C/c1ccc(O)cc1)CC(=O)/C=C/c1ccc(OC(=O)c2ccccc2)cc1`, the concentration for a half-maximal effect (EC50) in the test with HEK293 is 270 µM; in test [1], 10 µM; in test [2], 4.1 µM; with Leishmania major, 60 µM; in the test on Leishmania mexicana, above 100 µM; in test [3], 12 µM.
For `C=CCOc1ccc(/C=C/C(=O)CC(=O)/C=C/c2ccc(O)c(OC)c2)cc1OC`, the EC50 was 1.6 µM with Trypanosoma evansi; 270 µM with HEK293; 2.2 µM in test [1]; 2.4 µM in test [2]; 5.7 µM in the test on Leishmania major; 12 µM in the test with Leishmania mexicana. The EC50 in test [3] was determined as 12 µM. In test [4], the “Ratio EC50” value amounted to 5.
In the case of `COc1cc(/C=C/C(=O)CC(=O)/C=C/c2ccc(OCC=C(C)C)cc2)ccc1OCC=C(C)C`, the EC50 is above 500 µM with HEK293; 2.9 µM in test [1]; 1.9 µM in test [2]; 48 µM in the test with Leishmania major; 27 µM in the test on Leishmania mexicana; 3.1 µM in test [3].
Regarding `COc1cc(/C=C/C(=O)CC(=O)/C=C/c2ccc(OC(=O)c3ccccc3)cc2)ccc1O`, the EC50 in the test on Trypanosoma evansi was 2.9 µM; with HEK293, above 500 µM; in test [1] it was 7.8 µM; in test [2], 3.7 µM; in the test on Leishmania major it was 20 µM; in the test with Leishmania mexicana, above 100 µM. The molecule further displayed a concentration giving a half-maximal response (EC50) in test [3] of 7.8 µM.
For `COc1cc(/C=C/C=C/C(=O)CCc2ccc(O)c(OC)c2)ccc1O`, the EC50 amounted to 76 µM in the test on HEK293; 9.7 µM in test [1]; 4.1 µM in test [2]; 30 µM in the test with Leishmania major; 22 µM in the test on Leishmania mexicana; 2.2 µM in test [3].
Turning to `COc1cc(/C=C/C(=O)/C=C/CCc2ccc(O)c(OC)c2)ccc1O`, the EC50 in the test with Trypanosoma evansi is 0.21 µM; in the test on HEK293, 8.1 µM; in test [1] it was 0.22 µM; in test [2] it was 0.22 µM; with Leishmania major, 2.7 µM; in the test on Leishmania mexicana it was 4.6 µM. Besides, the midpoint of the response in test [3], the EC50, lay at 0.1 µM.
For the molecule `COc1cc(/C=C/C(=O)CC(=O)/C=C/c2ccc(OCCO)c(OC)c2)ccc1O`, the EC50 was 25 µM in the test with HEK293; 2.9 µM in test [1]; 2.9 µM in test [2]; 22 µM in the test on Leishmania major; 30 µM in the test with Leishmania mexicana; 1.8 µM in test [3].
Consider `COc1cc(/C=C/C(=O)CC(=O)/C=C/c2ccc(OCCO)c(OC)c2)ccc1OCCO`, for which the EC50 in the test on HEK293 amounted to 20 µM; in test [1], 2.3 µM; in test [2], 1.8 µM; with Leishmania major, 33 µM; with Leishmania mexicana, 37 µM; in test [3] it was 1.6 µM.
With `COc1cc(/C=C/C(=O)CC(=O)/C=C/c2ccc(OC(C)=O)c(OC)c2)ccc1OC(C)=O`, the EC50 in the test on HEK293 stood at 80 µM; in test [1], 2.2 µM; in test [2] it was 1.6 µM; in the test with Leishmania major it was 73 µM; in the test on Leishmania mexicana, 34 µM; in test [3] it was 1.2 µM.
`COc1cc(/C=C/C=C/C(=O)/C=C/c2ccc(O)c(OC)c2)ccc1O`: the EC50 worked out at 22 µM in the test on HEK293; 1.4 µM in test [1]; 1.1 µM in test [2]; 7.4 µM in the test with Leishmania major; 4.8 µM with Leishmania mexicana; 0.58 µM in test [3].
`O=C(/C=C/c1ccc(O)cc1)CC(=O)/C=C/c1ccc(O)cc1` [BISDEMETHOXYCURCUMIN]: the concentration for a half-maximal effect (EC50) in the test on HEK293 turned out to be 200 µM; in test [1], 9.5 µM; in test [2] it was 7.7 µM; with Leishmania major, 72 µM; in the test with Leishmania mexicana it was 63 µM; in test [3] it was 4.5 µM.
For `COc1cc(/C=C/C(O)=C/C(=O)/C=C/c2ccc(O)cc2)ccc1O` [DEMETHOXYCURCUMIN], the concentration giving a half-maximal response (EC50) in the test with HEK293 amounted to 40 µM; in test [1] it was 5.9 µM; in test [2] it was 4.6 µM; with Leishmania major, 37 µM; with Leishmania mexicana, 37 µM; in test [3] it was 2.2 µM.
Turning to `O=C(CCc1ccc(O)c(O)c1)CC(=O)CCc1ccc(O)c(O)c1` [DIDEMETHYLTETRAHYDROCURCUMIN], the EC50 in the test on HEK293 was 150 µM; in test [1], 1.5 µM; in test [2] it was 1.9 µM; in the test with Leishmania major, above 100 µM; with Leishmania mexicana, 53 µM; in test [3], 1.7 µM.
On to `N=C(N)c1ccc(/N=N/Nc2ccc(C(=N)N)cc2)cc1` [DIMINAZENE], for which the half-maximal effective concentration (EC50) came to 0.018 µM in the test with Trypanosoma evansi, 2.4 µM in test [1], 0.12 µM in test [2] and 1 µM in test [3].
For the molecule `COc1cc(CCC(=O)CC(O)CCc2ccc(O)c(OC)c2)ccc1O` (configuration not stated) [HEXAHYDROCURCUMIN], the EC50 was 370 µM with HEK293; 38 µM in test [1]; 17 µM in test [2]; above 100 µM in the test on Leishmania major; above 100 µM with Leishmania mexicana; 5.9 µM in test [3].
As to `O=C(CCc1ccc(O)cc1)CC(=O)CCc1ccc(O)cc1` [LETESTUIANIN C], the EC50 with HEK293 came out at 350 µM; in test [1], 4 µM; in test [2], 2.5 µM; in the test on Leishmania major, 80 µM; in the test on Leishmania mexicana, 64 µM; in test [3] it was 5.1 µM.
Regarding `COc1cc(CCC(=O)CC(=O)CCc2ccc(O)c(OC)c2)ccc1O` [TETRAHYDROCURCUMIN], the EC50 in the test on HEK293 worked out at 120 µM; in test [1], 37 µM; in test [2] it was 21 µM; with Leishmania major it was 90 µM; with Leishmania mexicana, 43 µM; in test [3] it was 12 µM.
